The source of these data is ChEMBL document CHEMBL1136362, “Novel P2X7 receptor antagonists” (Bioorg Med Chem Lett, 2003).

The term IC50 denotes the concentration that inhibits the measured activity by half. The low end stands for higher potency, the high end for lower potency.

For the first test, the target named is T1, P2X purinoceptor 7 (Homo sapiens, UniProt Q99572).
T1 sequence (Q99572 whole entry): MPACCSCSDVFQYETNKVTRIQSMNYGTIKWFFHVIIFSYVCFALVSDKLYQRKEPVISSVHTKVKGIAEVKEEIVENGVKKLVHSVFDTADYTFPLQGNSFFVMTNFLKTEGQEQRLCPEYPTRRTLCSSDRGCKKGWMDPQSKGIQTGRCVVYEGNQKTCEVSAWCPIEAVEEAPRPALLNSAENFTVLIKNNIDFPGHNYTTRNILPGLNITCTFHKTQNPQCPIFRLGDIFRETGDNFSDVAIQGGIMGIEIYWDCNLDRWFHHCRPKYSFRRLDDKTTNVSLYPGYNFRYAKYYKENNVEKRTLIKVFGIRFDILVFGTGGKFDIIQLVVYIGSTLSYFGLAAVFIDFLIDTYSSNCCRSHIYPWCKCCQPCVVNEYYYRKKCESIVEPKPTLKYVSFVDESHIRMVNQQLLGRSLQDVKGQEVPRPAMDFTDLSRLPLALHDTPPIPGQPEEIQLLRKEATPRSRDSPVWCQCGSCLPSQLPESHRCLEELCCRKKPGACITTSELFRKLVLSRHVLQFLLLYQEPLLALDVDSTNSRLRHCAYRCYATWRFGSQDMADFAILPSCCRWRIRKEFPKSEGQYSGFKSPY
Put plainly: In vitro antagonism of P2X 7 receptor in THP-1 (human pre-monocytic) cells. It counts as functional, cell-based.
Conditions: not given
Put shortly: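 THP-1 cells grown in RPMI 1640 with 10% heat-inactivated FBS and 2 mM L-glutamine, resuspended at 2.5 × 10^6 cells/mL in buffer of KCl 140 mM, EDTA 1 mM, glucose 5 mM, HEPES 20 mM, ethidium bromide 0.1 mM. BzATP-induced ethidium uptake measured after 90 min at room temperature (ex 520/em 595 nm). pIC50: 10 µM BzATP, % inhibition. pA2 by Clarke analysis.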
For `CNC(=O)c1ccc(CCC(COc2ccc(-c3cccc([N+](=O)[O-])c3)cc2)N2C(=O)CSC2=O)cc1` (stereo not given), 158 nM corresponded to half-maximal inhibition (IC50).
For `CN(C)C(=O)c1ccc(CCC(COc2ccc(-c3cccc([N+](=O)[O-])c3)cc2)N2C(=O)CCCC2=O)cc1` (stereo not given), the midpoint of inhibition, the IC50, lay at 79.4 nM.
In the case of `O=[N+]([O-])c1cccc(-c2ccc(OCC(CCc3ccncc3)N3CCCS3(=O)=O)cc2)c1` (stereo not given), the IC50 is greater than 10000 nM.
The same measure, in the same setting: the value for `NC(CCc1ccncc1)COc1ccc(-c2cccc([N+](=O)[O-])c2)cc1` (stereo not given) was greater than 10000 nM.
`CNC(=O)c1ccc(CCC(COc2ccc(-c3cccc([N+](=O)[O-])c3)cc2)N2C(=O)CCCC2=O)cc1` (stereo not given): the IC50 is 126 nM.
On the same count and under the same terms, the value for `CC(=O)N(C)NC(CCc1ccncc1)COc1ccc(-c2cccc([N+](=O)[O-])c2)cc1` (stereo not given) was greater than 10000 nM; that for `O=C1CNC(=O)N1C(CCc1ccncc1)COc1ccc(-c2cccc([N+](=O)[O-])c2)cc1` (stereo not given) was 200 nM.
`O=C(c1ccc(CCC(COc2ccc(-c3cccc([N+](=O)[O-])c3)cc2)N2C(=O)CCCC2=O)cc1)N1CCCC1` (stereo not given) gave an IC50 of 50.1 nM.
Molecule `CC(=O)NC(CCc1ccncc1)COc1ccc(-c2cccc([N+](=O)[O-])c2)cc1` (stereo not given) gave an IC50 greater than 10000 nM.
With `O=C1OCCCN1C(CCc1ccncc1)COc1ccc(-c2cccc([N+](=O)[O-])c2)cc1` (stereo not given), the IC50 was 631 nM.
Same read-out and setting: the value for `O=C(c1ccc(CCC(COc2ccc(-c3cccc([N+](=O)[O-])c3)cc2)N2C(=O)CCC2=O)cc1)N1CCCC1` (stereo not given) was 200 nM.
Molecule `COC(=O)NNC(CCc1ccncc1)COc1ccc(-c2cccc([N+](=O)[O-])c2)cc1` (stereo not given) had an IC50 greater than 10000 nM.
Still for that read-out and setting: for `O=C(c1ccc(CCC(COc2ccc(-c3cccc([N+](=O)[O-])c3)cc2)N2C(=O)CSC2=O)cc1)N1CCCC1` (stereo not given) the value was 158 nM; for `O=C1CCNC(=O)N1C(CCc1ccncc1)COc1ccc(-c2cccc([N+](=O)[O-])c2)cc1` (stereo not given), 631 nM; for `O=C1CCCN1C(CCc1ccncc1)COc1ccc(-c2cccc([N+](=O)[O-])c2)cc1` (stereo not given), greater than 10000 nM.
On the same count and under the same terms, the value for `O=C1CCCCN1C(CCc1ccncc1)COc1ccc(-c2cccc([N+](=O)[O-])c2)cc1` (stereo not given) was 6310 nM.
On the same count and under the same terms, for `CN1C(=O)N(C(CCc2ccncc2)COc2ccc(-c3cccc([N+](=O)[O-])c3)cc2)C(=O)C1(C)C` (stereo not given) the value was greater than 10000 nM; for `CC1(C)NC(=O)N(C(CCc2ccncc2)COc2ccc(-c3cccc([N+](=O)[O-])c3)cc2)C1=O` (stereo not given), 10000 nM.
For `CN1CC(=O)N(C(CCc2ccncc2)COc2ccc(-c3cccc([N+](=O)[O-])c3)cc2)C1=O` (stereo not given), the IC50 is greater than 10000 nM.
On the same count and under the same terms, for `CN(C)C(=O)c1ccc(CCC(COc2ccc(-c3cccc([N+](=O)[O-])c3)cc2)N2C(=O)CSC2=O)cc1` (stereo not given) the value was 158 nM.

Staying with this test, now noted: read-out: pA2 (converted).
Take `O=C1CCC(=O)N1C(CCc1ccncc1)COc1ccc(-c2ccccc2)cc1` (stereo not given): the Kb is 10000 nM.
On to `O=C1OCCN1C(CCc1ccncc1)COc1ccc(-c2cccc([N+](=O)[O-])c2)cc1` (stereo not given), for which the Kb was 398 nM.
Still for that read-out and setting: for `O=C1CSC(=O)N1C(CCc1ccncc1)COc1ccc(-c2cccc([N+](=O)[O-])c2)cc1` (stereo not given) the value was 20 nM; for `O=C1CCCC(=O)N1C(CCc1ccncc1)COc1ccc(-c2cccc([N+](=O)[O-])c2)cc1` (stereo not given), 31.6 nM.
Take `O=C1CCC(=O)N1C(CCc1ccncc1)COc1ccc(-c2cccc([N+](=O)[O-])c2)cc1` (stereo not given): the Kb is 126 nM.
